Assay results collected from several papers.
Lines come from different studies, so protocols differ.
ALK: ALK tyrosine kinase receptor (ALK, Homo sapiens, UniProt Q9UM73)
ALK C1156Y: ALK tyrosine kinase receptor (ALK, Homo sapiens, UniProt Q9UM73, C1156Y)
ALK L1196M: ALK tyrosine kinase receptor (ALK, Homo sapiens, UniProt Q9UM73, L1196M)

| Structure (SMILES) | target | test | conditions | remaining binding [%] |
| --- | --- | --- | --- | --- |
| CO[C@H]1CC[C@H](CNc2ccc(S(=O)(=O)NC(=O)c3ccc(N4CCN(CC5=C(c6ccc(Cl)cc6)CC(C)(C)CC5)CC4)cc3Oc3cnc4[nH]ccc4c3)cc2[N+](=O)[O-])CC1 | ALK | cell-free assay, competition with immobilised ligand | 1 µM | 100 |
| N[C@@H]1CCN(c2nccc(-c3cnn4ncccc34)n2)C1 | ALK | binding | 1 µM | 97 |
| CC(=O)N1CCC(c2ccc(C(=O)NC3=NCCN3)cc2C(F)(F)F)CC1 | ALK C1156Y | cell-free assay, competition with immobilised ligand | 1 µM | 100 |
| CN(CCCC(F)(F)F)c1nccc(-c2cnn3ncccc23)n1 | ALK | binding | 1 µM | 97 |
| O=C(NCCCN1CCOCC1)c1ccc(Nc2nccc(-c3cc4ccccc4s3)n2)cc1 | ALK L1196M | binding, competition with immobilised ligand | 1 µM | 100 |
| O=C(NCC1CCOCC1)c1n[nH]cc1NC(=O)c1c(F)cccc1F | ALK | binding, competition with immobilised ligand | 1 µM | 93 |
| Cc1noc([C@H]2C[C@@H](c3ccc(C(F)(F)F)cc3)CN(C(=O)N3CCS(=O)(=O)C3)C2)n1 | ALK | cell-free assay, competition with immobilised ligand | 1 µM | 100 |
| CN(c1nccc(-c2cnn3ncccc23)n1)C1CC1 | ALK C1156Y | binding | 1 µM | 100 |
| COc1cnc(Nc2cccc(S(N)(=O)=O)c2)nc1N1CCN(c2ccccc2)C(=O)C1 | ALK | binding, competition with immobilised ligand | 1 µM | 100 |
| C[C@H]1CCN(c2nccc(-c3cnn4ncccc34)n2)C1 | ALK | binding | 1 µM | 82 |
| COc1cnc(Nc2cccc(S(N)(=O)=O)c2)nc1N1CCN(c2ccccc2)CC1 | ALK L1196M | binding, competition with immobilised ligand | 1 µM | 100 |
| Nc1ncc2c(n1)-c1c([nH]c3ccc(C#CC4CC4)cc13)CCCC2 | ALK L1196M | binding, competition with immobilised ligand | 1 µM | 86 |
| O=C(c1ccc(Nc2ncc(Cl)c(-c3cc4ccccc4s3)n2)cc1)N1CCC(N2CCCC2)CC1 | ALK | binding, competition with immobilised ligand | 1 µM | 68 |
| CCCCN(CCCC)C(=O)CN1C[C@@H](c2cc(OC)c3c(c2)OCO3)[C@H](C(=O)O)[C@H]1CC(C)(C)CCC | ALK C1156Y | cell-free assay, competition with immobilised ligand | 1 µM | 95.4 |
| Cc1cnn2ncc(-c3ccnc(N(C)C)n3)c2c1 | ALK | binding | 1 µM | 92 |
| C[C@@H](c1ccc(-n2cnc3c(N)ncnc32)cc1)N1CCc2nn(C)c(Cc3ccccc3)c2C1=O | ALK C1156Y | binding, competition with immobilised ligand | 0.1 µM | 57 |
| COCCOc1nc(-c2ccc(Cl)nc2)nc2c1CN(C(=O)c1ncn3ccccc13)CC2 | ALK L1196M | cell-free assay, competition with immobilised ligand | 0.1 µM | 100 |
| F[C@@H]1CCN(c2nccc(-c3cnn4ncccc34)n2)C1 | ALK | binding | 1 µM | 100 |
| O=C(c1ccc(Nc2nccc(-c3cc4ccccc4s3)n2)cc1)N1CCC(N2CCCC2)CC1 | ALK C1156Y | binding, competition with immobilised ligand | 1 µM | 77 |
